In ChEMBL document CHEMBL5653631, “A Potent and Selective ULK1 Inhibitor Suppresses Autophagy and Sensitizes Cancer Cells to Nutrient Stress” (iScience, 2018) one finds inhibition and fold change (FC) data, which are given here for three compounds.

Experiment [1] addresses T1, Aurora kinase C (Homo sapiens) (UniProt Q9UQB9).
T1 sequence (whole entry): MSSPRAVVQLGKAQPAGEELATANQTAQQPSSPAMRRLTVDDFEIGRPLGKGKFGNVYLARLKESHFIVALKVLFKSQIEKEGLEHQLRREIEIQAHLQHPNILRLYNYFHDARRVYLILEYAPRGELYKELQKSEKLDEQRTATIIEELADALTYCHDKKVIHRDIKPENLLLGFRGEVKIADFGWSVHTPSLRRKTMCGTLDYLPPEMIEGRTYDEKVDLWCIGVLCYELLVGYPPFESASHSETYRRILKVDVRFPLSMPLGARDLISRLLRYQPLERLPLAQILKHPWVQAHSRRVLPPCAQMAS
The experiment is described as follows: Inhibition of human recombinant AurC at 15 nM in presence of ATP by radiometric assay relative to control. In short, it runs like this:
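Part of a radiometric in vitro activity panel of 327 recombinant human kinases. Each kinase was tested in duplicate at one inhibitor concentration. Activity remaining was expressed as a percentage of the vehicle control, and percent inhibition was taken as 100 minus that value.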

Experiment [2] has as its target Epithelial discoidin domain-containing receptor 1 (Homo sapiens) (UniProt Q08345). Briefly: Inhibition of human recombinant DDR1 at 15 nM in presence of ATP by radiometric assay relative to control.
Experiment [3] addresses RAC-gamma serine/threonine-protein kinase (Homo sapiens) (UniProt Q9Y243). Briefly: Inhibition of human recombinant AKT3 at 15 nM in presence of ATP by radiometric assay relative to control. The method in brief:
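Panel of 327 recombinant human kinases in radiometric activity assays, each screened in duplicate at a single inhibitor concentration; percent activity remaining relative to vehicle control, percent inhibition taken as 100 minus activity remaining.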

In experiment [4] the target is T2, Serine/threonine-protein kinase ICK (Homo sapiens) (UniProt Q9UPZ9).
T2 sequence (whole entry): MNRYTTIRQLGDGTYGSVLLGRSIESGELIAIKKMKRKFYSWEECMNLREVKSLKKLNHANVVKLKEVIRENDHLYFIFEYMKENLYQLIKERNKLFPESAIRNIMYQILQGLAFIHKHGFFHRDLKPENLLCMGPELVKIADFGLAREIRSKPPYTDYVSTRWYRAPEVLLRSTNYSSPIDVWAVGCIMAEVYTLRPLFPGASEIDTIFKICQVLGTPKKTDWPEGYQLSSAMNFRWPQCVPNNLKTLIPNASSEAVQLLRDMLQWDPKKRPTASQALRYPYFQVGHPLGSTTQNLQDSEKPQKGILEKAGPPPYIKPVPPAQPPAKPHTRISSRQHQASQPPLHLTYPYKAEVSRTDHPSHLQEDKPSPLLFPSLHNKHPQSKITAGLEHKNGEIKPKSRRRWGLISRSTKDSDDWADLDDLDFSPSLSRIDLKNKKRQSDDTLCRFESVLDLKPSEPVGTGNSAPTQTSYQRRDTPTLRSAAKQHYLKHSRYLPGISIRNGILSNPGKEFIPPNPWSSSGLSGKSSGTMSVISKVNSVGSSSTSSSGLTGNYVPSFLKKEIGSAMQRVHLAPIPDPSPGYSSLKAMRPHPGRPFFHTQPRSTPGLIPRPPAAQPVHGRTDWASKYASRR
Briefly: Inhibition of human recombinant ICK at 40 nM related to control ULK1.

In experiment [5] the target is Calcium/calmodulin-dependent protein kinase kinase 1 (Homo sapiens) (UniProt Q8N5S9). The experiment is described as follows: Inhibition of human recombinant CaMKK1 at 40 nM in presence of ATP by radiometric assay relative to control.
The target in experiment [6] is Serine/threonine-protein kinase PLK2 (Homo sapiens) (UniProt Q9NYY3). Briefly: Inhibition of human recombinant PLK2 at 500 nM related to control ULK1.
The target of experiment [7] is T3, Serine/threonine-protein kinase Nek11 (Homo sapiens) (UniProt Q8NG66).
T3 sequence (whole entry): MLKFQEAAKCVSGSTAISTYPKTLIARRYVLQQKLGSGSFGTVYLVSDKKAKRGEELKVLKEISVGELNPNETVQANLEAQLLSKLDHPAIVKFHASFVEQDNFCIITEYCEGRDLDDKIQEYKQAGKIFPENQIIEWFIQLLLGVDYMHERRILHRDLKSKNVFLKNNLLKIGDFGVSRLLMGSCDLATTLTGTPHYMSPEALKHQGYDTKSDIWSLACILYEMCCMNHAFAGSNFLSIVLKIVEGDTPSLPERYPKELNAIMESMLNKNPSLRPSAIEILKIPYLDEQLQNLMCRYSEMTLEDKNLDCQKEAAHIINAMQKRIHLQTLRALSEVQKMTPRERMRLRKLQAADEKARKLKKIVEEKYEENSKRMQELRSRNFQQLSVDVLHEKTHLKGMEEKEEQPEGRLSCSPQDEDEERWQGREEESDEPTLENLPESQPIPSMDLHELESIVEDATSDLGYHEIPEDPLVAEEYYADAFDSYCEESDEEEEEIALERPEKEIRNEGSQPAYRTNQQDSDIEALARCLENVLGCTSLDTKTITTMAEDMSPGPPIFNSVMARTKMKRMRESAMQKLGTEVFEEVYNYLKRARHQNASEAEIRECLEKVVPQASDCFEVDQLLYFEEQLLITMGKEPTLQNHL
The experiment is described as follows: Inhibition of human recombinant NEK11 at 500 nM in presence of ATP by radiometric assay relative to control.

In experiment [8] the target is Calcium/calmodulin-dependent protein kinase type II subunit gamma (Homo sapiens) (UniProt Q13555). Briefly: Inhibition of human recombinant CaMK2g at 500 nM related to control ULK1.

The structures appear in SMILES notation.

Chain of Serine/threonine-protein kinase PLK2 (Homo sapiens) (Q9NYY3 whole entry, looked up): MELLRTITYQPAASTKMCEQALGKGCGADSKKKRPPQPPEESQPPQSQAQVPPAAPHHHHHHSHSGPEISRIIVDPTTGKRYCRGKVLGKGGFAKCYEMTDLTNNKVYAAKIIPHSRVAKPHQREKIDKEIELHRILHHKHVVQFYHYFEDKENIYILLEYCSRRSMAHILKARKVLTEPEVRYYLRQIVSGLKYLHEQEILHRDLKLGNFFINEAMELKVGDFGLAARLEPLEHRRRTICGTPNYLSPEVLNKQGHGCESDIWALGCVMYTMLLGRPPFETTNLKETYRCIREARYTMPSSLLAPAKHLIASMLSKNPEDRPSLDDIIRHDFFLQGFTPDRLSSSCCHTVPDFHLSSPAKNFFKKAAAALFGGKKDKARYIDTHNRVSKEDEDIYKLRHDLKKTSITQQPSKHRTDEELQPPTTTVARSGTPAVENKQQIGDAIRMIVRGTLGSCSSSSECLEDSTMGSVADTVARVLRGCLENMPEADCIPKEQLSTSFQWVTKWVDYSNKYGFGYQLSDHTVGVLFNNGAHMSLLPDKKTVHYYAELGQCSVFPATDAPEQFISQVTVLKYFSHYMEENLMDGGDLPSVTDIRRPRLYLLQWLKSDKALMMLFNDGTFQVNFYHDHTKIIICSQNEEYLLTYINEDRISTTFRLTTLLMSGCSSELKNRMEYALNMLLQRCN
Chain of Epithelial discoidin domain-containing receptor 1 (Homo sapiens) (Q08345 whole entry, the tested form may be a part): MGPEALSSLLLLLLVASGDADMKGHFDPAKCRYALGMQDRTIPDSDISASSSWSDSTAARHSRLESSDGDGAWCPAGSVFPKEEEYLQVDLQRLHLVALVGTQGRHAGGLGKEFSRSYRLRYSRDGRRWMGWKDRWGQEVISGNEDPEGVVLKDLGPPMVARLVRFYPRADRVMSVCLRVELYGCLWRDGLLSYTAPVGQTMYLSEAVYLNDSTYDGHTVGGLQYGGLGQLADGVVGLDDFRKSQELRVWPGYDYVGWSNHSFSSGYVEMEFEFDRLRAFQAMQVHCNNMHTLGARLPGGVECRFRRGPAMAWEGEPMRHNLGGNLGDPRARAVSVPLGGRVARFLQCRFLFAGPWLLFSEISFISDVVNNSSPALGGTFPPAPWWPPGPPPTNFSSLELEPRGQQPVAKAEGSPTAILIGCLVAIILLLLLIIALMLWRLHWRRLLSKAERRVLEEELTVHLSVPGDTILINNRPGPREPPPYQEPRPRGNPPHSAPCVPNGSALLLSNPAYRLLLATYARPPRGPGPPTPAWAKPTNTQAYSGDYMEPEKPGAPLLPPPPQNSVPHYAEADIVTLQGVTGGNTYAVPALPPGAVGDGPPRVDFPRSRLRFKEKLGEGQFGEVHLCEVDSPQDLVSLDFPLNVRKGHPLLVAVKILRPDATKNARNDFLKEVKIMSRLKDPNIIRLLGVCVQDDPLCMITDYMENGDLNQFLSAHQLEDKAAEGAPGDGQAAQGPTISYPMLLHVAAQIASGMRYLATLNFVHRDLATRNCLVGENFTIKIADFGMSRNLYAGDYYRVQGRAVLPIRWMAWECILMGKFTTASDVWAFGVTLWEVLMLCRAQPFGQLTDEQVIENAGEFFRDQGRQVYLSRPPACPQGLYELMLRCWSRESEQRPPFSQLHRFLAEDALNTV
Chain of RAC-gamma serine/threonine-protein kinase (Homo sapiens) (Q9Y243 whole entry): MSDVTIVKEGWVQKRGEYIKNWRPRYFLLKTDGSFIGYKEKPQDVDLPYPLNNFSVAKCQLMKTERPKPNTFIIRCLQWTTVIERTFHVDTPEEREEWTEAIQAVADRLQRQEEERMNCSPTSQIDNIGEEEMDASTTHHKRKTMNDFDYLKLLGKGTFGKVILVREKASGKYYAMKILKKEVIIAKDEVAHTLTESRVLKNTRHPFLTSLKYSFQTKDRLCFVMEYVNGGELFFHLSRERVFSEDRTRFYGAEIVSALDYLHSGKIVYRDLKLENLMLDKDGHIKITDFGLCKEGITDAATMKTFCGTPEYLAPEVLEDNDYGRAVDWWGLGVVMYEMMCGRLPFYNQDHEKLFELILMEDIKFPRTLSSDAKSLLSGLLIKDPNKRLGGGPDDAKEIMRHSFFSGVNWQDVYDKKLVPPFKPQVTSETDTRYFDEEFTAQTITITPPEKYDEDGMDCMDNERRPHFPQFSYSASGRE
Chain of Calcium/calmodulin-dependent protein kinase kinase 1 (Homo sapiens) (Q8N5S9 whole entry, looked up): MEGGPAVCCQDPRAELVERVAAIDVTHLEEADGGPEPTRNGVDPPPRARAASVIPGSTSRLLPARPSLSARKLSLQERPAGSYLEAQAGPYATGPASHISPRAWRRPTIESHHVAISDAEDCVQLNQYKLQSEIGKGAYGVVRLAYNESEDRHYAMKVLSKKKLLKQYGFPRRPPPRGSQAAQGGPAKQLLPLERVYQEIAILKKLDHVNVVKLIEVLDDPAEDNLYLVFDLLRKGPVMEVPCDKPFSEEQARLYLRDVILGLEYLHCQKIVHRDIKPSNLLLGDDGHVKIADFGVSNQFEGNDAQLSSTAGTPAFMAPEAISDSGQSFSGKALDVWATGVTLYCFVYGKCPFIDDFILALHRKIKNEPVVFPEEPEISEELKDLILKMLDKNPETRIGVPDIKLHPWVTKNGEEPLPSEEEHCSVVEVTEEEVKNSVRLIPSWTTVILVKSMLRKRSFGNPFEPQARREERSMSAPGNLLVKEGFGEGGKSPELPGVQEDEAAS
Chain of Calcium/calmodulin-dependent protein kinase type II subunit gamma (Homo sapiens) (Q13555 whole entry): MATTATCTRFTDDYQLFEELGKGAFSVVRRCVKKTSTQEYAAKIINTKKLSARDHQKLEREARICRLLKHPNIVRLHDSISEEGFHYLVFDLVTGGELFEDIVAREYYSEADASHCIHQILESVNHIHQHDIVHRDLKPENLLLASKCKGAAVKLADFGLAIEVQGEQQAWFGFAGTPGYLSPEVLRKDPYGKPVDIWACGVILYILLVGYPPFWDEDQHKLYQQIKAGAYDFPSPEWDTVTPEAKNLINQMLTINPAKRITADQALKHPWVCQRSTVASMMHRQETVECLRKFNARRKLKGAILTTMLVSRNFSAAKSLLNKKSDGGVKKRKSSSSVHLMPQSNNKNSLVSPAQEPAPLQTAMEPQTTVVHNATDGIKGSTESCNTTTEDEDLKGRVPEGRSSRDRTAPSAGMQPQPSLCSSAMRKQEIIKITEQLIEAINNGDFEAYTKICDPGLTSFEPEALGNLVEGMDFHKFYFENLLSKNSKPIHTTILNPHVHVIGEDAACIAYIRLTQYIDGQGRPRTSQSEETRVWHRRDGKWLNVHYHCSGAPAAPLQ

As for `CC(C)[C@H](NC(=O)c1cc(-c2cnn3cc(-c4ccc(OCCN5CCCCC5)cc4)cnc23)cs1)C(F)(F)F`, the figures for the inhibition in experiment [1], in experiment [2] and in experiment [3] were 8%, 78% and 8%, respectively.

For the compound `O=C(N[C@@H](C1CC1)C(F)(F)F)c1cc(-c2cnn3cc(-c4ccc(F)cc4)cnc23)cs1`, the fold change (FC) in experiment [4] was determined as 0. Moreover, the inhibition (usually the change of the read-out against control, counted positive when it falls) in experiment [5] is 0%.

Regarding `CNC(=O)c1ccccc1Oc1nc(Nc2cc(OC)c(OC)c(OC)c2)ncc1Br`, the fold change (FC) in experiment [6] stood at 0.05; in experiment [8], 0.03. For the same compound, the inhibition in experiment [7] turned out to be 8%.
